Measurements as given in ChEMBL document CHEMBL4043283, “Discovery and Preclinical Development of IIIM-290, an Orally Active Potent Cyclin-Dependent Kinase Inhibitor” (J Med Chem, 2018).
In brackets after ≈: the same amount, converted by molar mass. Activity calls are given as the source filed them. The calls are words filed in the database; no cut-off is given here.

What was measured:
[1] = tested on: MOLT-4; test: Antitumor activity against human MOLT4 cells xenografted in CD1 nude mouse assessed as tumor growth inhibition at 25 mg/kg, po qd administered on day 10 to 25 post tumor inoculation; format: functional, organism-based
[2] = Tmax in Sprague-Dawley rat at 10 mg/kg, po by LC-MS/MS analysis; format: ADME, organism-based; settings: in vivo
[3] = Volume of distribution in BALB/c mouse at 1 mg/kg, iv by LC-MS/MS analysis; format: ADME, organism-based; settings: in vivo
[4] = Volume of distribution at steady state in BALB/c mouse at 1 mg/kg, iv by LC-MS/MS analysis; format: ADME, organism-based; settings: in vivo, read-out: Vdss
[5] = Growth inhibition of human FR2 cells after 48 hrs by MTT assay; format: cell-based
How it was run: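 fR2 is a normal epithelial line of ECACC type. Cells were grown in appropriate medium at 37 °C, 95% humidity, 5% CO2. Antiproliferative effect measured by MTT assay, with GI50 values derived from concentration-response testing.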

[6] = Pancreas to plasma partition coefficient, Kp of the compound in BALB/c mouse at 30 mg/kg, po measured at 1 hr; format: ADME, organism-based; settings: pancreas and plasma
[7] = AUC in Sprague-Dawley rat at 3 mg/kg, po by LC-MS/MS analysis; format: ADME, organism-based; settings: in vivo
[8] = Intrinsic clearance in human hepatocytes assessed per million cells at 3 uM after 180 mins by LC-MS/MS analysis; format: ADME, cell-based, Hepatocyte; settings: read-out: CLH
How it was run: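 Intrinsic clearance obtained from substrate disappearance over time, reported per mg protein (microsomes, S9) or per 10^6 cells (hepatocytes).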

[9] = tested on: MIA PaCa-2; test: Induction of apoptosis in human MIAPaCa2 cells assessed as formation of apoptotic bodies after 24 hrs by scanning electron microscopy; format: functional, cell-based
How it was run: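 Cells exposed to different compound concentrations for 24 h on coverslips, fixed in 2.5% glutaraldehyde in 0.1 M phosphate buffer pH 7.2 (4 °C, 24 h), postfixed in 1% OsO4 4 h, ethanol-dehydrated, critical-point dried with HMDS, gold-coated, imaged at 20 kV.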

[10] = Thermodynamic equilibrium solubility of compound in water after 5 hrs by shake flask method; format: physicochemical; settings: read-out: Therm_solubility
[11] = tested on: BT-549; test: Growth inhibition of human BT549 cells after 48 hrs by MTT assay; format: functional; settings: BT-549, 48 h
How it was run: (§1)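 Cancer cell lines sourced from the National Cancer Institute (USA). Cells kept in appropriate growth medium at 37 °C, 95% humidity, 5% CO2. Antiproliferation read by tetrazolium (MTT) assay. GI50 values were determined only for compounds selected after an initial single-concentration screen.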

[12] = tested on: PC-3; test: Growth inhibition of human PC3 cells at 10 uM after 48 hrs by MTT assay relative to control; format: functional; settings: PC-3, 48 h, read-out: GI
How it was run: (§2)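 Single-concentration primary screen at 10 μM by MTT assay. Cells were NCI-sourced cancer lines grown in appropriate medium at 37 °C, 95% humidity, 5% CO2. Growth inhibition is expressed relative to control.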

[13] = Half life in BALB/c mouse at 30 mg/kg, po by LC-MS/MS analysis; format: ADME, organism-based; settings: in vivo
[14] = molecular target: CDK2/Cyclin A2 (Homo sapiens, UniProt P24941); test: Inhibition of CDK2/cyclin A (unknown origin) using histone H1 as substrate after 30 mins in presence of [33P]-gamma-ATP by filter binding assay; format: protein-complex assay
[15] = tested on: Tyrosine-protein kinase ABL1 (Homo sapiens), P00519 [H396P]; test: Inhibition of partial length human ABL1 H396P mutant expressed in mammalian expression system at 0.5 uM by KINOMEscan method relative to control
How it was run: (§3)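 Competition binding screen (KINOMEscan) at 0.5 μM; primary binding read out as % of control, lower values indicating stronger interaction.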

[16] = molecular target: Cytochrome P450 2C19 (Homo sapiens, UniProt P33261); test: Inhibition of human CYP2C19 using fluorogenic substrate preincubated with co-factor for 10 mins followed by enzyme-substrate addition by fluorometric method; format: ADME
How it was run: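 Cofactor plus test item or vehicle, in triplicate, preincubated 10 min at 37 °C; prewarmed enzyme–substrate mix added and incubated at 37 °C with shaking. Quench: acetonitrile (CYP2C19, CYP3A4) or 0.25 M Tris in 60% methanol (CYP2C9, CYP2D6). Metabolite fluorescence read; % inhibition computed against enzyme controls and enzyme-free blanks.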

[17] = Cmax in Sprague-Dawley rat at 30 mg/kg, po by LC-MS/MS analysis; format: ADME, organism-based; design: dose 30 mg/kg, route oral; settings: in vivo
[18] = species on record: Homo sapiens; test: Selectivity ratio of IC50 for CDK2/cyclin A (unknown origin) to IC50 for CDK9/cyclin T1 (unknown origin)
[19] = Apparent permeability across apical to basolateral side in human Caco2 cells after 90 mins by LC-MS/MS analysis; format: ADME, cell-based; settings: Caco-2
How it was run: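 Caco-2 monolayers were grown for 21 days. Test compound in HBSS containing 10 mM HEPES was added to the apical chamber, and samples were taken from both the apical and basolateral chambers.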

[20] = Cmax in BALB/c mouse at 1 mg/kg, iv by LC-MS/MS analysis; format: ADME, organism-based; design: dose 1 mg/kg, route intravenous; settings: in vivo
[21] = AUC (0 to t) in BALB/c mouse at 10 mg/kg, po by LC-MS/MS analysis; format: ADME, organism-based; settings: in vivo
[22] = tested on: Caco-2; test: Growth inhibition of human Caco2 cells at 10 uM after 48 hrs by MTT assay relative to control; format: functional; settings: Caco-2, 48 h, read-out: GI; how it was run: as §2
[23] = Growth inhibition of human NCI-H322 cells after 48 hrs by MTT assay; format: functional; settings: NCI-H322, 48 h; how it was run: as §1
[24] = tested on: Salmonella typhimurium; test: Mutagenicity in Salmonella typhimurium TA98 at 50 ug/plate in absence of liver S9 fraction by Ames test; format: toxicity; settings: salmonella enterica subsp. enterica serovar typhimurium
[25] = Half life in human liver S9 fraction preincubated for 5 mins followed by NADPH addition measured after 30 mins by LC-MS/MS analysis; format: ADME, tissue-based
[26] = molecular target: Citron Rho-interacting kinase (Homo sapiens) (UniProt O14578); test: Inhibition of partial length wild type human CIT expressed in bacterial expression system at 0.5 uM by KINOMEscan method relative to control; how it was run: as §3
[27] = AUC in Sprague-Dawley rat at 30 mg/kg, po by LC-MS/MS analysis; format: ADME, organism-based; settings: in vivo
[28] = AUC in Sprague-Dawley rat at 10 mg/kg, po by LC-MS/MS analysis; format: ADME, organism-based; settings: in vivo
[29] = tested on: MIA PaCa-2; test: Induction of apoptosis in human MIAPaCa2 cells assessed as caspase-3 cleavage by Western blot method; format: functional, cell-based
How it was run: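 Lysate protein quantified against a BSA standard; 70 μg resolved by SDS-PAGE, transferred to PVDF overnight at 4 °C, 30 V; blocked 1 h in 5% nonfat milk/TBST; primary antibodies 2–4 h, HRP anti-mouse secondary 1 h; ECL detection on X-ray film.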

[30] = tested on: OVCAR-5; test: Growth inhibition of human OVCAR5 cells after 48 hrs by MTT assay; format: functional; settings: OVCAR-5, 48 h; how it was run: as §1
[31] = tested on: Lung; test: Drug uptake in BALB/c mouse lung at 30 mg/kg, po after 8 hrs; format: ADME, organism-based; settings: in vivo
[32] = tested on: Salmonella typhimurium; test: Mutagenicity in Salmonella typhimurium TA1535 at 50 ug/plate in absence of liver S9 fraction by Ames test; format: toxicity; settings: salmonella enterica subsp. enterica serovar typhimurium
[33] = Intrinsic clearance in rat liver microsomes assessed per mg of protein at 100 uM after 30 mins by LC-MS/MS analysis; format: ADME, microsome; settings: read-out: CLH

Cytochrome P450 2C19, sequence (P33261 whole entry): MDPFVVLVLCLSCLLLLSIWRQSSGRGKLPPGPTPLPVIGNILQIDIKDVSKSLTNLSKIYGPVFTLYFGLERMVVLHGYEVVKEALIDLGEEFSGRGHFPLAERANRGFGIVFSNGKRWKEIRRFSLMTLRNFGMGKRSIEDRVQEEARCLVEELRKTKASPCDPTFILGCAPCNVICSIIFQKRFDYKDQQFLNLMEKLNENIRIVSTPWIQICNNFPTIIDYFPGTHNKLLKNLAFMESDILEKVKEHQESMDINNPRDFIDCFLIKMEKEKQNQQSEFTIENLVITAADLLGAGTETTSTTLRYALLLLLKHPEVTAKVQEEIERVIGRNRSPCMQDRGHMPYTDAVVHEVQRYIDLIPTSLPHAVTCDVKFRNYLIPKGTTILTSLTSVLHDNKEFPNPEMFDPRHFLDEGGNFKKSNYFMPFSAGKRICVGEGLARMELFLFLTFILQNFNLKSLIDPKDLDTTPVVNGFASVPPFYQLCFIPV
Citron Rho-interacting kinase (Homo sapiens), sequence (O14578 whole entry): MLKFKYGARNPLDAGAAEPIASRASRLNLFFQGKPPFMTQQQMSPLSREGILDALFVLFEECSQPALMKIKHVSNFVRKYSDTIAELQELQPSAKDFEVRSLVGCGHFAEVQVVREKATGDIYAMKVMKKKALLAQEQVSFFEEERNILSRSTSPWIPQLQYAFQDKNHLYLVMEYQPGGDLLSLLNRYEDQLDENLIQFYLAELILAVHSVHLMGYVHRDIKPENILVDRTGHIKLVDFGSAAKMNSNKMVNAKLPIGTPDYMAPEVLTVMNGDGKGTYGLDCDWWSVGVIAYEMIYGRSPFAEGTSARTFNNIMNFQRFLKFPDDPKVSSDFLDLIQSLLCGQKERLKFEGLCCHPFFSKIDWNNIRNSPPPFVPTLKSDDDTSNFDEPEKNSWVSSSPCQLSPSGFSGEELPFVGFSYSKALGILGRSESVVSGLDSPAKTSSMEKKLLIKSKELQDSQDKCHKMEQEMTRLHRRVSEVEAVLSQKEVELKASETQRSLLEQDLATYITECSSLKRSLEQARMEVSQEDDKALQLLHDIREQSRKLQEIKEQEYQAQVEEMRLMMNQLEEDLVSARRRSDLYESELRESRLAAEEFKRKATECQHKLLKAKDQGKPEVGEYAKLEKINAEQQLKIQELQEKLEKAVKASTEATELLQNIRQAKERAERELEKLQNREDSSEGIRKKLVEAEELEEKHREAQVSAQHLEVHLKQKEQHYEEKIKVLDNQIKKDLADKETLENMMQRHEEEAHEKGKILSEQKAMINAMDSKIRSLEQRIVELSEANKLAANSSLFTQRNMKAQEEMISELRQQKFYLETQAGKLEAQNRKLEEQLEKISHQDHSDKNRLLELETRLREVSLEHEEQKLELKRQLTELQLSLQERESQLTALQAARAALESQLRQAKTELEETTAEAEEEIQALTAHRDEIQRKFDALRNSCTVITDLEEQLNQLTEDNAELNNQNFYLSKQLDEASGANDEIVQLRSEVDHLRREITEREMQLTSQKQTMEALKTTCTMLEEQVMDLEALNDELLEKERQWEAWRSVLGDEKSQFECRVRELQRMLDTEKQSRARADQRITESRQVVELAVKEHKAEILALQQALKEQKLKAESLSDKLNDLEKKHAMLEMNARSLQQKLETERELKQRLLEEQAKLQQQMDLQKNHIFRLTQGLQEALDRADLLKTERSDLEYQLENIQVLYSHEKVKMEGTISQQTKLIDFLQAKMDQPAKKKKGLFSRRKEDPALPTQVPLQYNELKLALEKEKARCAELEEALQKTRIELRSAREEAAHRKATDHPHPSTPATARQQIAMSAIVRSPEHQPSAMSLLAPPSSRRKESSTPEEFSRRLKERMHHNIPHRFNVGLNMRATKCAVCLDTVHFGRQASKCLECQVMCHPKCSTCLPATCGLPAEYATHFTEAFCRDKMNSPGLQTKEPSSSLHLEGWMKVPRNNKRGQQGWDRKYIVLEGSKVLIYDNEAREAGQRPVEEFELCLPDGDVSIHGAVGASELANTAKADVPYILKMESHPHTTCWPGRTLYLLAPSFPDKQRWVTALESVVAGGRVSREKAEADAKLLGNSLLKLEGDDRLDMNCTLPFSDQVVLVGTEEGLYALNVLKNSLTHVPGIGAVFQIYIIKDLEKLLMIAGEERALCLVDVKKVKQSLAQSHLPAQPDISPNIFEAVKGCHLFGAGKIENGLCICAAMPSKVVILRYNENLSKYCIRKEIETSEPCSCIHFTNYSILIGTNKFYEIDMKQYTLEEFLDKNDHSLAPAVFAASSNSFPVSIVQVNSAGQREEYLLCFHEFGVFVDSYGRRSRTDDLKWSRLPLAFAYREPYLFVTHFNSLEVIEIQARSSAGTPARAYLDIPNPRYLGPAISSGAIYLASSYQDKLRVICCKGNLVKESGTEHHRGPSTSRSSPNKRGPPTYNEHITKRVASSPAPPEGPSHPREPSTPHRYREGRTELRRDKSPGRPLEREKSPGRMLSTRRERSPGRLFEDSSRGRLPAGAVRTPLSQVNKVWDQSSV

Question: For `CN1CC[C@H](c2c(O)cc(O)c3c(=O)cc(/C=C/c4c(Cl)cccc4Cl)oc23)[C@H](O)C1`, which TGI [1] is on record?
Answer: The TGI was “inactive”.

Question: What about the Tmax [2] of the same compound?
Answer: Its Tmax is 1.75 h.

Question: What about the Vd [3] of the same compound?
Answer: The Vd was 26.2 L/kg.

Question: What about the Vd [4] of the same compound?
Answer: The Vd was 14.1 L/kg.

Question: And the GI50 at 48 h [5]?
Answer: The GI50 at 48 h was 19 µM.

Question: What about the Kp at 1 h [6] of the same compound?
Answer: The Kp at 1 h was 24.4.

Question: What about the AUC [7] of the same compound?
Answer: The AUC was 1.44 µM·h.

Question: And the hepatocyte CLint at 3 µM [8]?
Answer: Its hepatocyte CLint at 3 µM is 4.8 µL/min/1e6 cells.

Question: And the Activity [9]?
Answer: The Activity was “Active”.

Question: What about the solubility thermodynamic at 5 h [10] of the same compound?
Answer: Its solubility thermodynamic at 5 h is 20.3 µg/mL (≈ 43.9 µM).

Question: And the GI50 [11]?
Answer: Its GI50 is 5 µM.

Question: What about the inhibition of growth at 10 µM [12] of the same compound?
Answer: Its inhibition of growth at 10 µM is 84%.

Question: And the half-life [13]?
Answer: Its half-life is 3.62 h.

Question: And the IC50 [14]?
Answer: Its IC50 is 0.0155 to 0.016 µM.

Question: And the inhibition [15]?
Answer: Its inhibition is over 98%.

Question: What about the IC50 [16] of the same compound?
Answer: The IC50 was over 20 µM.

Question: And the Cmax [17]?
Answer: Its Cmax is 3620 nM.

Question: What about the Ratio IC50 [18] of the same compound?
Answer: Its Ratio IC50 is 7.

Question: What about the Papp A→B at 1.5 h [19] of the same compound?
Answer: The Papp A→B at 1.5 h was 2.1 ×10⁻⁶ cm/s.

Question: What about the Cmax [20] of the same compound?
Answer: Its Cmax is 677 nM.

Question: What about the AUC(0-t) [21] of the same compound?
Answer: The AUC(0-t) was 4.5 µM·h.

Question: What about the inhibition of growth at 10 µM [22] of the same compound?
Answer: Its inhibition of growth at 10 µM is 68%.

Question: And the GI50 [23]?
Answer: The GI50 was 2 µM.

Question: What about the Activity [24] of the same compound?
Answer: The Activity was “Non-Toxic”.

Question: And the half-life [25]?
Answer: The half-life was 1.2 h.

Question: What about the inhibition [26] of the same compound?
Answer: Its inhibition is over 98%.

Question: And the AUC [27]?
Answer: Its AUC is 15.9 µM·h.

Question: What about the AUC [28] of the same compound?
Answer: The AUC was 5.68 µM·h.

Question: And the Activity [29]?
Answer: The Activity was “Dose-dependent effect”.

Question: And the GI50 [30]?
Answer: Its GI50 is 7 µM.

Question: What about the Drug uptake [31] of the same compound?
Answer: The Drug uptake was “Active”.

Question: And the Activity [32]?
Answer: Its Activity is “Non-Toxic”.

Question: And the microsomal CLint at 100 µM [33]?
Answer: Its microsomal CLint at 100 µM is under 13 µL/min/mg.
